Consider nine compounds from publication PMC10847618 (Heliyon, 2024).

One data set has as its system PfCDPK1. The settings on record: cited from earlier work.
For data set [1], the system named is P. falciparum CQ^S-3D7. Briefly: Growth inhibition assay. The class given is cell-based, Plasmodium falciparum. To be noted: for inhibition at 10 µM: 3D7, 10 μM; for IC50: one intra-erythrocytic cycle.
Data set [2] concerns mammalian kinome (HepG2 lysate). Briefly: In vitro kinase assay with HepG2 lysate. The class given is biochemical, human. To be noted: HepG2 cytosolic fraction; 1 and 5 μM. In a few lines:
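HepG2 cells (10^7) were lysed for 1 h at 4 °C in 20 mM Tris (pH 7.7), 0.5 % NP-40, 200 mM NaCl, 50 mM NaF, 0.2 mM orthovanadate, protease inhibitors and 0.1 % 2-mercaptoethanol. The lysate was spun at 13,000 rpm for 10 min. Kinase activity of the supernatant was measured by ADP-Glo luminescence with test compound at 1 and 5 μM.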

In data set [3] the target is recombinant 6xHis-CDPK1 protein (rPfCDPK1) (Plasmodium falciparum, UniProt P62344). Briefly: Microscale thermophoresis. The class given is binding. In a few lines:
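Recombinant 6xHis-PfCDPK1 (10 μM) in HEPES-NaCl (pH 7.5) with 0.05 % Tween-20 was labelled with 30 μM cysteine-reactive red maleimide dye for 30 min at RT in the dark. It was then column-purified, keeping fractions below 1000 fluorescence counts. Test compound was serially titrated (4.8 nM–80 μM or 2.4 nM–40 μM) against constant labelled protein and premixed 10 min at RT in the dark. MST was run at RT, 20 % LED and 40 % MST power.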

Another data set concerns the target rPfCDPK1 (Plasmodium falciparum, UniProt P62344). Nature of the data set: In vitro kinase assay. The class given is biochemical. In a few lines:
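100 ng 6xHis-CDPK1 per reaction in 100 mM Tris-Cl pH 7.4, 50 mM MgCl2, 2.5 mM DTT, 2.5 mM MnCl2, with or without Ca2+ (2.5 mM EGTA). Dephosphorylated bovine casein substrate. Enzyme pre-incubated with test compound (1 or 5 µM) for 20 min at RT. ATP-started reaction run 1 h at 30 °C. ADP formation read by ADP-Glo luminescence.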

In data set [4] the test system is P. falciparum CQ^S-3D7. To be noted: stated IC50 of the standard drug, used as positive control; ref not given; cited from earlier work.
The next data set can be described thus: Hemolytic activity. The class given is cell-based, human. The settings on record: human, red blood cell suspension (10 %, v/v), pH 7.4. Put shortly: (§1)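 Washed human RBCs (10 %, v/v) were resuspended in PBS (pH 7.4) and incubated with test compound at 1.5–800 μM for 1 h at 37 °C. After centrifugation, supernatant absorbance was read at 415 nm. RBCs treated with 1 % (v/v) Triton X-100 were the positive control. Run in triplicate.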

Another data set deals with human RBCs. Briefly: Hemolytic activity. The class given is cell-based. The settings on record: 1.5–800 μM. Put shortly: as §1
Data set [5] can be described thus: MTT cytotoxicity assay. The class given is cell-based, human. The settings on record: human, HEK293 cells. Put shortly: (§2)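 Cells were seeded in DMEM with 10 % FBS (HEK293 2 × 10^4 per well; HepG2 10^4 per well) and incubated overnight at 37 °C in 5 % CO2. Test compound was added at 2.5–600 μM (HEK293) or 2–500 μM (HepG2) for 24 h at 37 °C, with untreated cells as control. MTT was added (stock 5 mg/mL in PBS), formazan was dissolved in DMSO, and absorbance read at 570 nm. Run in triplicate.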
A general note: Tetrazolium dyes change colour on reduction, which living cells bring about.

Another data set relates to HEK293 cells. Briefly: MTT cytotoxicity assay. The class given is cell-based, human. The settings on record: HEK293; 2.5–600 μM. Put shortly: as §2
Data set [6] has as its system hemozoin in synchronized ring-stage parasites. Briefly: Hemozoin assay. The class given is cell-based, Plasmodium falciparum. The settings on record: 10 μM; 30 h. Put shortly:
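P. falciparum cultures were synchronized at ring stage, held at 6 % parasitemia, and treated with test compound for 30 h in triplicate. Cells were then treated with 2.5 % SDS in 0.1 M sodium bicarbonate (pH 8.8) for 10 min at RT and centrifuged. The pellet was resuspended in 5 % SDS/50 mM NaOH for 30 min. Monomeric heme was read as A405 minus A750.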

A further data set concerns CQ^S-3D7 P. falciparum. Briefly: Growth progression analysis / blood stage-specific effect. The class given is cell-based, Plasmodium falciparum.
The next data set concerns P. falciparum CQ^R-RKL-9. Briefly: Growth inhibition assay. The class given is cell-based, Plasmodium falciparum.
The next data set deals with HepG2 cells. Nature of the data set: MTT cytotoxicity assay. The class given is cell-based, human. The settings on record: HepG2; 2–500 μM. In a few lines:
as §2

Data set [7] in a line: MTT cytotoxicity assay. The class given is cell-based, human. To be noted: human, HepG2 cells. In a few lines: as §2
Where [8] appears, read: Plasmodium falciparum, CQ^S-3D7.
The mark [9] stands for this setting: Plasmodium falciparum, 3D7, CQ^S-3D7.

Several values for one entry are separate records, joined by “and”; a condition that tells them apart may be missing. Equal entries are not always repeated. Entries after “also recorded” stand apart in the source; their conditions may differ. Where two headings read alike, the source gives them in different places. Some results are limits rather than exact numbers.

The inhibition is the drop in the measured response relative to a control, in per cent. The term Kd denotes the free concentration of one partner at which half of the binding sites on the other are occupied at equilibrium, for simple one-to-one binding. By IC50 is commonly meant the midpoint of a concentration-inhibition curve. The term viability denotes a per cent measure of how many cells are alive, often set against a control. Lower therefore signals more harm to the cells.

Chain of rPfCDPK1 (P62344 whole entry): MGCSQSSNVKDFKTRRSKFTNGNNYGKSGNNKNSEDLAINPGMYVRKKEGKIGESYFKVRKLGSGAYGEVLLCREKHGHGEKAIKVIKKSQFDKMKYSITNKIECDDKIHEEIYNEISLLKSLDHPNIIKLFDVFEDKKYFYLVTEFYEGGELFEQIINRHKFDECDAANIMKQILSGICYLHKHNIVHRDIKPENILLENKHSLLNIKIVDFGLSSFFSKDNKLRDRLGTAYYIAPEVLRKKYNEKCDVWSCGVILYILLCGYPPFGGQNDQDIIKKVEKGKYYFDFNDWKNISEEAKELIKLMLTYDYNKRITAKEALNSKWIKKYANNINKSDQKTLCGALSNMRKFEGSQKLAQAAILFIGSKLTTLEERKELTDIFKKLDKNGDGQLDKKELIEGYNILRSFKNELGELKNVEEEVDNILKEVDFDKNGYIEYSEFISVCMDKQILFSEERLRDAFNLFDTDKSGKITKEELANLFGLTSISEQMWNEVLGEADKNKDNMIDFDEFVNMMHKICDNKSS
Chain of recombinant 6xHis-CDPK1 protein (rPfCDPK1) (P62344 whole entry): as above

Take `CCCCCC(=O)NCCc1c[nH]c2ccccc12` [A, N-[2-(1H-indol-3-yl)ethyl]hexanamide]: in the data set with PfCDPK1, the “PfCDPK1 inhibition potency in words” value was “sub-micromolar potency”.
Regarding `O=Cc1cn(Cc2cn(-c3ccnc4cc(Cl)ccc34)nn2)c2ccccc12` [compound 9, 1-((1-(7-chloroquinolin-4-yl)-1H-1,2,3-triazol-4-yl)methyl)-1H-indole-3-carbaldehyde], in the data set on P. falciparum CQ^S-3D7 [1] (at the tested concentration, CQ^S 3D7), the “growth inhibition in words” value was “poor inhibition; also recorded: not a good inhibitor”.
In the data set on P. falciparum CQ^S-3D7 [1] (setting [8]), `O=C(/C=C/c1cn(Cc2cn(-c3ccnc4cc(Cl)ccc34)nn2)c2ccccc12)c1cccs1` [7p, (E)-3-(1-((1-(7-chloroquinolin-4-yl)-1H-1,2,3-triazol-4-yl)methyl)-1H-indol-3-yl)-1-(thiophen-2-yl)prop-2-en-1-one] yielded an inhibition at 10 µM of more than 50%.
Take `COc1ccccc1C(=O)/C=C/c1cn(Cc2cn(-c3ccnc4cc(Cl)ccc34)nn2)c2ccccc12` [7l, (E)-3-(1-((1-(7-chloroquinolin-4-yl)-1H-1,2,3-triazol-4-yl)methyl)-1H-indol-3-yl)-1-(2-methoxyphenyl)prop-2-en-1-one]: the “inhibition of host kinase activity in words” value in data set [2] is reported as “no inhibition of the host kinase activity”. Further, the dissociation constant Kd in data set [3] is 17300 nM. Also, the “PI of PfCDPK1 (inhibition of phosphorylation activity)” value on rPfCDPK1 (1 μM) is 71.9%. The compound further had an IC50 with P. falciparum CQ^S-3D7 [1] (setting [9]) of 2400 nM.
As for `COc1ccc(C(=O)/C=C/c2cn(Cc3cn(-c4ccnc5cc(Cl)ccc45)nn3)c3ccccc23)cc1` [7n, (E)-3-(1-((1-(7-chloroquinolin-4-yl)-1H-1,2,3-triazol-4-yl)methyl)-1H-indol-3-yl)-1-(4-methoxyphenyl)prop-2-en-1-one], in the data set on P. falciparum CQ^S-3D7 [1] (setting [8]), the inhibition at 10 µM is more than 50%.
`O=C(/C=C/c1cn(Cc2cn(-c3ccnc4cc(Cl)ccc34)nn2)c2ccccc12)c1cccc(Br)c1` [7f, (E)-1-(3-bromophenyl)-3-(1-((1-(7-chloroquinolin-4-yl)-1H-1,2,3-triazol-4-yl)methyl)-1H-indol-3-yl)prop-2-en-1-one]: the inhibition at 10 µM with P. falciparum CQ^S-3D7 [1] (setting [8]) is more than 50%.
For the compound `CCN(CC)CCCC(C)Nc1ccnc2cc(Cl)ccc12` (stereo not drawn) [CQ, chloroquine], in the data set on P. falciparum CQ^S-3D7 [4], the IC50 is 25 nM.
Consider `Cc1ccccc1C(=O)/C=C/c1cn(Cc2cn(-c3ccnc4cc(Cl)ccc34)nn2)c2ccccc12` [7r, (E)-3-(1-((1-(7-chloroquinolin-4-yl)-1H-1,2,3-triazol-4-yl)methyl)-1H-indol-3-yl)-1-o-tolylprop-2-en-1-one], for which the “inhibition of host kinase activity in words” value in [2] is “no inhibition of the host kinase activity; also recorded: no inhibitory effect on the human kinome; also recorded: no inhibitory effect on the human kinases”. The hemolysis at 1 h, 50 µM in the data set “Hemolytic activity” was 2.3%. This compound came in with a hemolysis at 1 h, 800 µM in “Hemolytic activity” of 5.9%. Besides, in the data set with human RBCs, the “hemolytic activity in words” value was “no significant lysis; also recorded: no apparent hemolytic activity”. Moreover, the viability at 24 h, 100 µM in “MTT cytotoxicity assay [5]” and in the data set “MTT cytotoxicity assay [7]” was more than 90% in each case. Besides, the cytotoxicity in words result with HEK293 cells and in the data set on HepG2 cells was “non-cytotoxic” throughout. Also, the Kd in [3] was 7200 nM. Besides, the inhibition at 1 µM on rPfCDPK1 (read-out: PI of PfCDPK1 (inhibition of phosphorylation activity), 1 μM) came to 45.5%. The inhibition at 5 µM on rPfCDPK1 (read-out: PI of PfCDPK1 (inhibition of phosphorylation activity), 5 μM) is 43.8%. Besides, the “free monomeric heme (control-free heme)” value in [6] is 48.8% and 48%. Besides, in the data set on CQ^S-3D7 P. falciparum, the “intra-erythrocytic progression: stage affected” value is given as “effective against the mature stages of the parasite”. Besides, the “growth progression, morphology” value in the data set with CQ^S-3D7 P. falciparum (ring stage treated at IC50 concentration, 40 and 56 h post-treatment) is reported as “stuck at the trophozoite stage with altered morphology”. The IC50 with P. falciparum CQ^S-3D7 [1] (CQ^S-3D7) turned out to be 1800 nM; in the data set with P. falciparum CQ^S-3D7 [1] (setting [9]), 3500 nM; in the data set on P. falciparum CQ^R-RKL-9 (CQ^R-RKL-9, one intra-erythrocytic cycle), 2700 nM. The inhibition at 10 µM with P. falciparum CQ^S-3D7 [1] (setting [8]) is more than 50%. For the same compound, the “Resistance Index (RI)” value in the data set on P. falciparum CQ^R-RKL-9 (IC50 CQ^R-RKL-9/CQ^S-3D7) worked out at 1.49.
Regarding `O=C(/C=C/c1cn(Cc2cn(-c3ccnc4cc(Cl)ccc34)nn2)c2ccccc12)c1ccccc1Cl` [7h, (E)-1-(2-chlorophenyl)-3-(1-((1-(7-chloroquinolin-4-yl)-1H-1,2,3-triazol-4-yl)methyl)-1H-indol-3-yl)prop-2-en-1-one], the inhibition at 10 µM in the data set on P. falciparum CQ^S-3D7 [1] (setting [8]) was more than 50%.
